Usually MIC stands for the least concentration at which growth counts as inhibited. Higher therefore signals a less susceptible organism. The term IC50 denotes the concentration that inhibits the measured activity by half. Low values mean greater potency in that assay, high ones weaker potency in that assay.

In brackets after ≈: the same amount, converted by molar mass.

In one assay the test system is Microsporum. Briefly: Antifungal activity against Microsporum gypseum PTCC 5070 after 168 hrs by agar dilution method. In kind it is functional. The procedure, abridged: (§1)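 Agar dilution on Sabouraud Dextrose Agar. Plates prepared in triplicate and incubated at 30 °C: yeasts about 24–48 h, moulds about 72 h, dermatophytes about 168 h. MIC taken as the lowest concentration with no growth, in µg/mL. Footnote states duplicate determinations.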

Another assay concerns Candida albicans. In words: Antifungal activity against Candida albicans PTCC 5027 after 24 to 48 hrs by agar dilution method. It counts as functional. The procedure, abridged:
as §1
(In agar dilution, organisms are placed on agar that contains the substance at set levels.)

The test system of another assay is Aspergillus niger. In words: Antifungal activity against Aspergillus niger PTCC 5012 after 72 hrs by agar dilution method. In kind it is functional. Summed up: as §1
For another assay, the system named is Saccharomyces cerevisiae. Briefly: Antifungal activity against Saccharomyces cerevisiae PTCC 5177 after 24 to 48 hrs by agar dilution method. It counts as functional. The procedure, abridged:
as §1

A short description of assay [1]: Cytotoxicity against mouse NIH/3T3 cells after 72 hrs by MTT colorimetric assay. It counts as cell-based. The settings on record: NIH3T3, 72 h. The procedure, abridged: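 NIH/3T3 cells in exponential growth were trypsinized and seeded at 5 × 10^4 cells/mL in complete medium. Serial dilutions were added, each in triplicate, with untreated cells as the viability control. After 72 h incubation, MTT (5 mg/mL solution) was added for 1 h. Medium was replaced with DMSO and absorbance read at 492 nm. IC50 was taken from dose-response curves against control; mean ± SD of triplicates.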
(In general: Tetrazolium assays rely on reduction of a dye to a coloured formazan, in cell work by metabolically active cells.)

For the compound `O=C(Cn1ccnc1)c1ccc(Cl)cc1O`, the MIC in the assay with Microsporum is 32 µg/mL (≈ 135 µM); against Candida albicans, 64 µg/mL (≈ 270 µM); against Aspergillus niger, 64 µg/mL (≈ 270 µM); with Saccharomyces cerevisiae it was 0.25 µg/mL (≈ 1.06 µM).
On to `COc1ccc(C(=O)Cn2ccnc2)c(O)c1`, for which the MIC was 8 µg/mL (≈ 34.4 µM) with Microsporum, 8 µg/mL (≈ 34.4 µM) in the assay with Candida albicans, 16 µg/mL (≈ 68.9 µM) in the assay with Aspergillus niger and 0.25 µg/mL (≈ 1.08 µM) with Saccharomyces cerevisiae. In addition, inhibition in assay [1] was half-maximal at 221 µg/mL (≈ 952 µM) (IC50).
Regarding `O=C(Cn1cncn1)c1ccccc1O`, the MIC with Microsporum worked out at 64 µg/mL (≈ 315 µM); in the assay on Candida albicans, 64 µg/mL (≈ 315 µM); against Aspergillus niger it was 32 µg/mL (≈ 157 µM); in the assay with Saccharomyces cerevisiae, 64 µg/mL (≈ 315 µM).
As to `O=C(Cn1cncn1)c1ccc(Cl)cc1O`, the MIC came out at 16 µg/mL (≈ 67.3 µM) in the assay on Microsporum, 32 µg/mL (≈ 135 µM) against Candida albicans, 16 µg/mL (≈ 67.3 µM) against Aspergillus niger and 64 µg/mL (≈ 269 µM) against Saccharomyces cerevisiae.
With `COc1ccc(C(=O)Cn2cncn2)c(O)c1`, the minimal inhibitory concentration (MIC) was 16 µg/mL (≈ 68.6 µM) against Microsporum, 8 µg/mL (≈ 34.3 µM) with Candida albicans, 32 µg/mL (≈ 137 µM) with Aspergillus niger and 8 µg/mL (≈ 34.3 µM) against Saccharomyces cerevisiae. Further, inhibition in assay [1] was half-maximal at 222 µg/mL (≈ 952 µM) (IC50).
As to `COc1ccc(C(=O)Cn2c[n+](N)cn2)c(O)c1.[Br-]`, the minimal inhibitory concentration (MIC) is 8 µg/mL in the assay with Microsporum, 2 µg/mL against Candida albicans, 16 µg/mL against Aspergillus niger and 4 µg/mL against Saccharomyces cerevisiae. In assay [1], the IC50 came to 254 µg/mL.
As to `O=C(Cn1c[n+](CC(=O)c2ccc(Cl)cc2O)cn1)c1ccc(Cl)cc1O.[Br-]`, the minimal inhibitory concentration (MIC) against Microsporum turned out to be 32 µg/mL; in the assay on Candida albicans, 32 µg/mL; with Aspergillus niger it was 64 µg/mL; against Saccharomyces cerevisiae it was 8 µg/mL.
In the case of `O=C(Cn1cnnc1)c1ccc(Cl)cc1O`, the minimum inhibitory concentration (MIC) is 64 µg/mL (≈ 269 µM) in the assay on Microsporum, 16 µg/mL (≈ 67.3 µM) in the assay with Candida albicans, 32 µg/mL (≈ 135 µM) in the assay on Aspergillus niger and 16 µg/mL (≈ 67.3 µM) against Saccharomyces cerevisiae.
Take `N[n+]1cnn(CC(=O)c2ccccc2O)c1.[Br-]`: the MIC is 32 µg/mL against Microsporum, 64 µg/mL against Candida albicans, 32 µg/mL with Aspergillus niger and 32 µg/mL against Saccharomyces cerevisiae.
As to `O/N=C(\Cn1ccnc1)c1ccccc1O`, the MIC came to 64 µg/mL (≈ 295 µM) in the assay on Microsporum, 32 µg/mL (≈ 147 µM) with Candida albicans, 64 µg/mL (≈ 295 µM) in the assay on Aspergillus niger and 32 µg/mL (≈ 147 µM) against Saccharomyces cerevisiae.
For `O=C(Cn1ccnc1)c1ccccc1O`, the minimum inhibitory concentration (MIC) in the assay with Microsporum, against Candida albicans, with Aspergillus niger and with Saccharomyces cerevisiae was 64 µg/mL (≈ 316 µM) each time.
On to `O=C(Cn1c[n+](CC(=O)c2ccccc2O)cn1)c1ccccc1O.[Br-]`, for which the MIC with Microsporum is 16 µg/mL; against Candida albicans it was 16 µg/mL; against Aspergillus niger it was 32 µg/mL; with Saccharomyces cerevisiae it was 1 µg/mL. The compound further displayed a half-inhibitory concentration (IC50) in assay [1] of 47 µg/mL.
On to `N[n+]1cnn(CC(=O)c2ccc(Cl)cc2O)c1.[Br-]`, for which the MIC in the assay on Microsporum turned out to be 16 µg/mL; with Candida albicans, 4 µg/mL; with Aspergillus niger, 32 µg/mL; against Saccharomyces cerevisiae, 0.25 µg/mL. In assay [1], this compound showed an IC50 of 370 µg/mL.
For `O=C(Cn1cnnc1)c1ccccc1O`, the MIC against Microsporum turned out to be 16 µg/mL (≈ 78.7 µM); against Candida albicans, 32 µg/mL (≈ 157 µM); in the assay with Aspergillus niger, 16 µg/mL (≈ 78.7 µM); against Saccharomyces cerevisiae, 16 µg/mL (≈ 78.7 µM).
Turning to `COc1ccc(C(=O)Cn2c[n+](CC(=O)c3ccc(OC)cc3O)cn2)c(O)c1.[Br-]`, the minimal inhibitory concentration (MIC) against Microsporum was 16 µg/mL; with Candida albicans it was 8 µg/mL; against Aspergillus niger it was 16 µg/mL; against Saccharomyces cerevisiae, 4 µg/mL. Besides, in assay [1], the IC50 was found to be 98 µg/mL.
Regarding `OC(Cn1cncn1)(Cn1cncn1)c1ccc(F)cc1F` [FLUCONAZOLE], the MIC was determined as 32 µg/mL (≈ 104 µM) with Microsporum, 8 µg/mL (≈ 26.1 µM) in the assay on Candida albicans, 32 µg/mL (≈ 104 µM) in the assay with Aspergillus niger and 32 µg/mL (≈ 104 µM) against Saccharomyces cerevisiae. This compound showed an IC50 in assay [1] of 387 µg/mL (≈ 1260 µM).
`Clc1ccc(COC(Cn2ccnc2)c2ccc(Cl)cc2Cl)c(Cl)c1` (stereo not given) [MICONAZOLE]: the MIC with Microsporum was found to be 8 µg/mL (≈ 19.2 µM); in the assay on Candida albicans, 1 µg/mL (≈ 2.4 µM); in the assay on Aspergillus niger it was 2 µg/mL (≈ 4.81 µM); in the assay on Saccharomyces cerevisiae, 1 µg/mL (≈ 2.4 µM).
